Data as given in ChEMBL document CHEMBL1151851, “Antioxidant Lignans from the Fruits of Broussonetia papyrifera” (J Nat Prod, 2009).
Activity calls are given as the source filed them. No cut-off for these calls is given here.

Legend:
[1] = test system: Radical scavenging activity; assay: Antioxidant activity assessed as DPPH radical scavenging activity after 30 mins by spectrophotometry; format: functional
[2] = test system: PC-12; assay: Antioxidant activity against H2O2-induced impairment in rat PC12 cells at 0.16 to 100 uM after 3 hrs by MTT assay; format: functional, cell-based
How it was run: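 PC12 cells in RPMI 1640 with 5% fetal calf serum, 10% horse serum, penicillin/streptomycin and 20 mM L-glutamine. Seeded at 1 × 10^6/mL, 24 h at 37 °C, 5% CO2. Then exposed to H2O2 (200 µM final) together with compound (0.16–100 µM final) for 3 h. PBS rinse, MTT 0.4 mg/mL for 4 h at 37 °C, DMSO solubilization, OD 570 nm. Viability %, n = 6, mean ± SD.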

Row | SMILES | IC50 [1] | Activity [2]
1 | COC(c1ccc(O)cc1)[C@H]1CO[C@@H](c2ccc(O)cc2)[C@@H]1CO (relative stereo) [CHUSHIZISIN G] | 281 µM | 
2 | COc1cc([C@H]2OC[C@H]3[C@@H]2CO[C@@H]3c2ccc(O)cc2)cc2c1O[C@H](c1ccc(O)cc1)[C@H]2CO (relative stereo) |  | Active
3 | COc1cc(/C=C/CO)ccc1O[C@H](CO)[C@H](O)c1ccc(O)cc1 (relative stereo) [CHUSHIZISINS A] | 237 µM | Active
4 | COc1cc(CCCO)ccc1O[C@H](CO)[C@@H](O)c1ccc(O)cc1 (relative stereo) [CHUSHIZISINS D] | 274 µM | 
5 | COc1cc(/C=C/CO)ccc1O[C@H](CO)[C@@H](O)c1ccc(O)cc1 (relative stereo) [CHUSHIZISINS B] | 156 µM | 
6 | COc1cc(CCCO)cc2c1O[C@H](c1ccc(O)cc1)[C@H]2CO |  | Active
7 | COc1cc(C(=O)CCO)cc2c1O[C@H](c1ccc(O)cc1)[C@H]2CO (relative stereo) |  | Active
8 | COc1cc([C@H](O)[C@@H](CO)Oc2ccc(/C=C/CO)cc2OC)ccc1O (relative stereo) | 60.9 µM | Active
9 | COc1cc(C(=O)[C@@H]2CO[C@H](c3ccc(O)cc3)[C@H]2CO)ccc1O[C@H](CO)[C@@H](O)c1ccc(O)cc1 (relative stereo) |  | Active
